Assay results from different studies.
Each line is one published result; the experiments were not run side by side.

With `CC[C@@]1(O)C(=O)OCc2c1cc1n(c2=O)Cc2cc3ccccc3nc2-1` the Papp B→A was 10 ×10⁻⁶ cm/s (MDCK; Caco-2; 100 µM, 105 min, pH 7.4).
`N#Cc1ccc(NC(=S)NN=Cc2ccc(F)cc2)cc1` has a CC50 of greater than 100 µg/mL (CRFK; cell growth or viability, MTS).
With `O=C(Nc1cccnn1)N1CCN([C@@H]2CCOc3cc(C(F)(F)F)ccc32)CC1` the concentration was 438 ng/g (male Sprague-Dawley rat, brain; oral, 1 mg/kg, 4 h).
With `COC(=O)C(NC(=O)c1cn(CCCCCF)c2ccccc12)C(C)(C)C` (stereo not drawn) the half-life was 17.1 h (male Sprague-Dawley rat, plasma; subcutaneous, 200 µg/kg).
`CN(C)[C@H]1C[C@@]23CC[C@@]4(O2)C(=CC[C@]2(C)C(c5ccc6ccncc6c5)=CC[C@H]24)C=C3[C@@H](O)[C@@H]1O` has a CC50 of 100 µM (human PBMC; cell growth or viability, flow cytometry).
For `COC(=O)[C@H]1[C@@H](OC(=O)c2ccccc2)C[C@@H]2CC[C@H]1N2C`, the concentration was 310 ng/mL (male Sprague-Dawley rat, plasma; intraperitoneal, 10 mg/kg, 1 h).
`O=C(O)C(F)(F)C(F)(F)C(F)(F)C(F)(F)C(F)(F)C(F)(F)C(F)(F)F` gave a Km of 65.8 µM (Solute carrier family 22 member 6 (SLC22A6, Homo sapiens, UniProt Q4U2R8); transporter uptake, substrate; HEK293; 2.5 min, pH 7.4).
`N#Cc1ccc(NC(=S)NN=Cc2ccccc2)cc1` has a CC50 of greater than 100 µg/mL (CRFK; cell growth or viability, MTS).
The half-life of `Cl.Cl.O=C(CCN1CCCCC1)c1ccc(-c2ccc(C(=O)CCN3CCCCC3)cc2)cc1` is reported as 6.05 h (Sprague-Dawley rat, plasma; oral, 25 mg/kg).
